Data on 18 compounds can be found in ChEMBL document CHEMBL1136930, “Doubly loaded cycloSaligenyl-pronucleotides - 5,5'-Bis-(cycloSaligenyl-2',3'-dideoxy-2',3'-didehydrothymidine monophosphates)” (J Med Chem, 2009).

Data set [1] can be described thus: Chemical stability assessed as hydrolysis half life by HPLC analysis. The format is physicochemical.
A short description of data set [2]: Chemical stability assessed as hydrolysis half life in aqueous phosphate buffer saline at pH 7.3 by HPLC analysis. The class given is physicochemical. Particulars: for t1/2: buffer; for half-life: aqueous phosphate buffered saline.
Data set [3] in a line: Ratio of hydrolysis half life in aqueous phosphate buffer saline at pH 7.3 to hydrolysis half life in RPMI-1640 culture medium at pH 7.6 in presence 10% heat-inactivated fetal calf serum. The format is ADME.
Data set [4] concerns Human immunodeficiency virus 2. The data set can be described thus: Antiviral activity against HIV2 in thymidine kinase deficient human CEM cells assessed as virus-induced cytopathic effect after 4 to 5 days by microscopy. The class given is functional, organism-based, CCRF-CEM. The procedure, abridged:
(§1)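 50% effective concentration against HIV in wild-type or thymidine kinase-deficient CEM T-lymphocytes, reported as the mean of two to three independent experiments.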

Data set [5] deals with Human immunodeficiency virus 1. Nature of the data set: Antiviral activity against HIV1 in wild type human CEM cells assessed as virus-induced cytopathic effect after 4 to 5 days by microscopy. The format is functional, organism-based, CCRF-CEM. The procedure, abridged:
as §1
Background: Protection from cytopathic effect is a common read-out in antiviral testing.

Data set [6] in a line: Chemical stability assessed as half life of hydrolysis in RPMI-1640 culture medium at pH 7.6 in presence 10% heat-inactivated fetal calf serum by HPLC analysis. The settings on record: cattle; for t1/2: serum. The format is physicochemical.
Data set [7] has as its system Human immunodeficiency virus 2. Nature of the data set: Antiviral activity against HIV2 in wild type human CEM cells assessed as virus-induced cytopathic effect after 4 to 5 days by microscopy. The format is functional, organism-based, CCRF-CEM. The procedure, abridged: as §1
Data set [8] is described as follows: Chemical stability assessed as hydrolysis half life in aqueous phosphate buffer saline at pH 7.6 by HPLC analysis. The format is physicochemical. Particulars: for t1/2: buffer; for half-life: aqueous phosphate buffered saline.
Data set [9] in a line: (§2) Cytostatic activity against wild type human CEM cells. The settings on record: wild type CEM (CCRF-CEM) cells. The format is cell-based, CCRF-CEM. The procedure, abridged: (§3)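 50% cytostatic concentration measured in wild-type CEM T-lymphocyte cultures.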
The nature of data set [10]: Ratio of hydrolysis half life in RPMI-1640 culture medium at pH 7.6 in presence 10% heat-inactivated fetal calf serum to hydrolysis half life in aqueous phosphate buffer saline at pH 7.6. Particulars: cattle. The format is ADME.
The subject of another data set is CCRF-CEM. Described as §2. The class given is cell-based. Particulars: ccrf-cem. The procedure, abridged:
as §3

Setting [11] is: Human immunodeficiency virus 1, CCRF-CEM.
Where [12] appears, read: Human immunodeficiency virus 2, CCRF-CEM.

Bounds are passed on as bounds.

The half-life is the time needed for the level to fall by half in the phase considered. `Cc1cccc2c1OP(=O)(OC[C@@H]1C=C[C@H](n3cc(C)c(=O)[nH]c3=O)O1)OC2` (some centres undefined): in data set [1], the half-life was 15 h.

As for `Cc1cn([C@H]2C=C[C@@H](COP3(=O)OCc4cccc(-c5cccc6c5OP(=O)(OC[C@@H]5C=C[C@H](n7cc(C)c(=O)[nH]c7=O)O5)OC6)c4O3)O2)c(=O)[nH]c1=O` (some centres undefined), in data set [2], the t1/2 worked out at 8.2 h.

As a reminder, the EC50 is the midpoint of the concentration-response curve. As usually defined, the CC50 is the concentration at which the toxic effect on the cells reaches its halfway point. High values mean lower toxicity to the cells, low ones greater toxicity to the cells. On to `Cc1cn([C@H]2C=C[C@@H](COP3(=O)OCc4cc(-c5ccc6c(c5)COP(=O)(OC[C@@H]5C=C[C@H](n7cc(C)c(=O)[nH]c7=O)O5)O6)ccc4O3)O2)c(=O)[nH]c1=O` (some centres undefined), for which the t1/2 in data set [2] amounted to 1.7 h; in [6] it was 0.8 h; in data set [8], 0.5 h. For the same compound, the Ratio in [3] was determined as 2. The EC50 was determined as 7.5 µM in data set [4] (ccrf-cem), 0.51 µM in [5] (setting [11]) and 0.62 µM in [7] (setting [12]). Also, it took 115 µM to reach half-maximal cytotoxicity in [9] (CC50).

Take `CC(C)(C)c1cc(-c2cc(CO)c(O)c(C(C)(C)C)c2)cc(CO)c1O`: the results for the EC50 in data set [4] (setting [12]), in [5] (setting [11]) and in data set [7] (setting [12]) were 6.9 µM, 7.9 µM and 7.9 µM, respectively. In [9], the CC50 was 20 µM.

As for `OCc1cc(-c2ccc(O)c(CO)c2)ccc1O`, the EC50 in [4] (setting [12]) worked out at 18 µM; in data set [5] (setting [11]) it was 99 µM; in data set [7] (setting [12]) it was 117 µM. Also, in data set [9], the CC50 was above 250 µM.

As to `Cc1cn([C@H]2C=C[C@@H](COP3(=O)OCc4cc(-c5ccc(O)c(CO)c5)ccc4O3)O2)c(=O)[nH]c1=O` (some centres undefined), the half-life in [2] is 2.2 h; in [6], 2.1 h; in data set [8], 2 h. In addition, the EC50 in data set [4] (setting [12]) was found to be 3.7 µM; in data set [5] (setting [11]), 0.73 µM; in data set [7] (setting [12]), 0.91 µM. In data set [9], the CC50 came out at 82 µM.

Consider `Cc1cn([C@H]2C=C[C@@H](COP3(=O)OCc4cc(-c5ccccc5)ccc4O3)O2)c(=O)[nH]c1=O` (some centres undefined), for which, in data set [1], the half-life was 3.1 h.

`Cc1cc(-c2cc(C)c(O)c(CO)c2)cc(CO)c1O`: the EC50 is above 50 µM in data set [4] (setting [12]), 20 µM in data set [5] (setting [11]) and above 50 µM in data set [7] (setting [12]). In [9], this compound registered a CC50 of 96 µM.

Take `Cc1cc(-c2cc(C)c3c(c2)COP(=O)(OC[C@@H]2C=C[C@H](n4cc(C)c(=O)[nH]c4=O)O2)O3)cc2c1OP(=O)(OC[C@@H]1C=C[C@H](n3cc(C)c(=O)[nH]c3=O)O1)OC2` (some centres undefined): the half-life was 2.2 h in [2], 2.3 h in [6] and 2.3 h in data set [8]. The results for the EC50 in data set [4] (setting [12]), in data set [5] (setting [11]) and in data set [7] (setting [12]) were 0.85 µM, 0.4 µM and 0.83 µM, respectively. In addition, it took 64 µM to reach half-maximal cytotoxicity in [9] (CC50).

With `Cc1cn([C@H]2C=C[C@@H](COP3(=O)OCc4cc(-c5cc6c(c(C(C)(C)C)c5)OP(=O)(OC[C@@H]5C=C[C@H](n7cc(C)c(=O)[nH]c7=O)O5)OC6)cc(C(C)(C)C)c4O3)O2)c(=O)[nH]c1=O` (some centres undefined), the half-life in data set [2] was 4.7 h; in data set [6], 8.3 h; in [8], 4.1 h. In data set [10], the Ratio turned out to be 2. Further, the values for the EC50 in data set [4] (setting [12]), in data set [5] (setting [11]) and in data set [7] (setting [12]) were 2.9 µM, 0.88 µM and 1.3 µM, respectively. Besides, in data set [9], half-maximal cytotoxicity (CC50) was put at 20 µM.

With `Cc1cn([C@H]2C=C[C@@H](COP3(=O)OCc4cccc(-c5cccc6c5OP(=O)(OC[C@@H]5C=C[C@H](n7cc(C)c(=O)[nH]c7=O)O5)OC6)c4O3)O2)c(=O)[nH]c1=O` (single isomer, unassigned; form 1), the t1/2 in data set [2] was 3.2 h.

Regarding `Cc1cn([C@H]2C=C[C@@H](COP3(=O)OCc4cc(-c5ccc6c(c5)COP(=O)(OC[C@@H]5C=C[C@H](n7cc(C)c(=O)[nH]c7=O)O5)O6)ccc4O3)O2)c(=O)[nH]c1=O` (single isomer, unassigned; form 1), the t1/2 in data set [2] turned out to be 1 h; in [6], 0.6 h; in [8], 0.4 h. In addition, the figures for the EC50 in data set [4] (ccrf-cem), in [5] (ccrf-cem) and in [7] (ccrf-cem) were 4.4 µM, 0.46 µM and 1.2 µM, respectively. The same compound displayed a CC50 in the data set with CCRF-CEM of 107 µM.

Take `Cc1cn([C@H]2C=C[C@@H](COP3(=O)OCc4cc(-c5cc6c(c(C(C)(C)C)c5)OP(=O)(OC[C@@H]5C=C[C@H](n7cc(C)c(=O)[nH]c7=O)O5)OC6)cc(C(C)(C)C)c4O3)O2)c(=O)[nH]c1=O` (single isomer, unassigned; form 1): the t1/2 in data set [2] was 4.3 h; in data set [6], 7.9 h; in [8], 3.9 h. For the same compound, the EC50 in [4] (ccrf-cem) was 2.8 µM; in [5] (ccrf-cem), 0.81 µM; in [7] (ccrf-cem), 1.6 µM. In the data set on CCRF-CEM, this compound displayed a CC50 of 18 µM.

On to `Cc1cn([C@H]2C=C[C@@H](COP3(=O)OCc4cccc(-c5cccc6c5OP(=O)(OC[C@@H]5C=C[C@H](n7cc(C)c(=O)[nH]c7=O)O5)OC6)c4O3)O2)c(=O)[nH]c1=O` (single isomer, unassigned; form 2), for which the t1/2 in [2] is 8.5 h.

On to `Cc1cn([C@H]2C=C[C@@H](COP3(=O)OCc4cc(-c5ccc6c(c5)COP(=O)(OC[C@@H]5C=C[C@H](n7cc(C)c(=O)[nH]c7=O)O5)O6)ccc4O3)O2)c(=O)[nH]c1=O` (single isomer, unassigned; form 2), for which, in data set [2], the t1/2 is 3.3 h. The EC50 is 3.3 µM in data set [4] (ccrf-cem) and 0.47 µM in data set [5] (ccrf-cem). The half-life in [6] was 1 h; in data set [8], 0.7 h. Also, the CC50 in the data set on CCRF-CEM turned out to be 78 µM.

For the compound `Cc1cn([C@H]2C=C[C@@H](COP3(=O)OCc4cc(-c5cc6c(c(C(C)(C)C)c5)OP(=O)(OC[C@@H]5C=C[C@H](n7cc(C)c(=O)[nH]c7=O)O5)OC6)cc(C(C)(C)C)c4O3)O2)c(=O)[nH]c1=O` (single isomer, unassigned; form 2), the t1/2 in data set [2] came to 4.7 h; in data set [6] it was 8 h; in data set [8] it was 4.1 h. Further, the EC50 in data set [4] (ccrf-cem) was determined as 3.2 µM; in data set [5] (ccrf-cem), 0.49 µM; in data set [7] (ccrf-cem), 1 µM. In the data set on CCRF-CEM, this compound had a CC50 of 19 µM.

On to `Cc1cn([C@H]2C=C[C@@H](COP3(=O)OCc4cc(-c5cc6c(c(C(C)(C)C)c5)OP(=O)(OC[C@@H]5C=C[C@H](n7cc(C)c(=O)[nH]c7=O)O5)OC6)cc(C(C)(C)C)c4O3)O2)c(=O)[nH]c1=O` (single isomer, unassigned; form 3), for which the t1/2 in [2] is 5.3 h; in data set [6], 9.1 h; in [8], 4.4 h. For the same compound, the EC50 in data set [4] (ccrf-cem) is 2.6 µM; in [5] (ccrf-cem), 0.86 µM; in [7] (ccrf-cem), 2 µM.

Turning to `Cc1cn([C@H]2C=C[C@@H](CO)O2)c(=O)[nH]c1=O` [STAVUDINE], the EC50 in data set [4] (setting [12]) was 29 µM; in data set [5] (setting [11]), 0.56 µM; in [7] (setting [12]) it was 0.79 µM. In data set [9], this compound gave a CC50 above 250 µM.
